≈ marks a conversion by molar mass, not a printed value.
Experiments:
[1] = Volume of distribution at steady state in mouse at 3 mg/kg, iv; format: ADME, organism-based; details: in vivo, read-out: Vdss
[2] = target: Voltage-gated inwardly rectifying potassium channel KCNH2 (Homo sapiens, UniProt Q12809); assay: Inhibition of human ERG by patch clamp assay
[3] = Solubility of the compound in fasted state stimulated intestinal fluid; format: ADME; details: fasted state simulated intestinal fluid (FaSSIF)
Mus musculus = assay: Antiathritis activity in anticollagen antibody-induced arthritis BALB/c mouse model assessed as reduction in LPS-induced paw swelling at 5 mg/kg, po qd followed by LPS addition on day 3 measured after 11 days relative to control; format: functional; parameters: scale not given: the % may be the effect or the level left
[4] = Half life in cynomolgus monkey at 2 mg/kg, iv; format: ADME, organism-based, Macaca fascicularis; details: in vivo
[5] = target: T1, Tyrosine-protein kinase BTK (Homo sapiens, UniProt Q06187); assay: Inhibition of BTK in human PBM cells assessed as suppression of FCRgammaR/immune complex-stimulated TNFalpha production; format: cell-based
T1 sequence (Q06187 whole entry): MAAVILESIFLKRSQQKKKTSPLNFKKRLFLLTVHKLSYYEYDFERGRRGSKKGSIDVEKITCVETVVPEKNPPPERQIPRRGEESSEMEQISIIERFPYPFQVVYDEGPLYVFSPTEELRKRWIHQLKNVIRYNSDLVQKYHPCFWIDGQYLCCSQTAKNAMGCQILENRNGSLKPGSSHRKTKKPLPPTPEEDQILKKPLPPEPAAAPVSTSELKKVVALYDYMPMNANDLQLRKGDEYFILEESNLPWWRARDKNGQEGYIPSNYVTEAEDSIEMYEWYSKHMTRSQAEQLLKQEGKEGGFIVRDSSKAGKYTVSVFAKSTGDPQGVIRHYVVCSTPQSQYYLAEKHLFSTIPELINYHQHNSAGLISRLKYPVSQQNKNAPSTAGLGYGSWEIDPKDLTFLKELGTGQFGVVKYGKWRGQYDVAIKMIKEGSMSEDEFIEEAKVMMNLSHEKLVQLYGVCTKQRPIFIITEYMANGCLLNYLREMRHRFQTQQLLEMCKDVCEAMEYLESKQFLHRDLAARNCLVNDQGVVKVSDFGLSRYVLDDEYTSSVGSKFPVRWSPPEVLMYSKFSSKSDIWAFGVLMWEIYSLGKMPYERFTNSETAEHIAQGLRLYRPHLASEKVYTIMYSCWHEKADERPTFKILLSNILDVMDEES

[6] = target: T1, Tyrosine-protein kinase BTK; assay: Inhibition of BTK in human peripheral B cells assessed as suppression of CD40/CD40L-stimulated CD69 surface expression; format: cell-based
[7] = Tmax in cynomolgus monkey at 4 mg/kg, po; format: ADME, organism-based, Macaca fascicularis; details: in vivo
[8] = Oral bioavailability in cynomolgus monkey at 4 mg/kg; format: ADME, organism-based, Macaca fascicularis; details: in vivo
Cytochrome P450 2C19 = Cytochrome P450 2C19 (Homo sapiens, UniProt P33261); assay: Inhibition of CYP2C19 (unknown origin); format: ADME
Cytochrome P450 2C19, sequence (P33261 whole entry): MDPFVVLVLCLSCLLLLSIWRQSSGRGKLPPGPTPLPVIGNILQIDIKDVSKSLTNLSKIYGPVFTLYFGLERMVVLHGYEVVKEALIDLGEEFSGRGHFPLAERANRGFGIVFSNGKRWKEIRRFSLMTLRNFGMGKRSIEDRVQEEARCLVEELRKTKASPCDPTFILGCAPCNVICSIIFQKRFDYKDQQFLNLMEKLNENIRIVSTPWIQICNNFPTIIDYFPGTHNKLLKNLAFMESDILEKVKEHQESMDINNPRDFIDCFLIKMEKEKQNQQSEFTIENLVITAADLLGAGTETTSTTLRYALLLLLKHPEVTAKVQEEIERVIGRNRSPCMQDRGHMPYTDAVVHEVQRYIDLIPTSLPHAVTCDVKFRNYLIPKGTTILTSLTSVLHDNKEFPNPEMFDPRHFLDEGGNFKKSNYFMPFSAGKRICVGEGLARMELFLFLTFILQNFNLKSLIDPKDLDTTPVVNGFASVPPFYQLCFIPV

[9] = AUC in mouse at 6 mg/kg, po; format: ADME, organism-based; details: in vivo
Cytochrome P450 2D6 = Cytochrome P450 2D6 (Homo sapiens, UniProt P10635); assay: Inhibition of CYP2D6 (unknown origin); format: ADME
Cytochrome P450 2D6, sequence (P10635 whole entry): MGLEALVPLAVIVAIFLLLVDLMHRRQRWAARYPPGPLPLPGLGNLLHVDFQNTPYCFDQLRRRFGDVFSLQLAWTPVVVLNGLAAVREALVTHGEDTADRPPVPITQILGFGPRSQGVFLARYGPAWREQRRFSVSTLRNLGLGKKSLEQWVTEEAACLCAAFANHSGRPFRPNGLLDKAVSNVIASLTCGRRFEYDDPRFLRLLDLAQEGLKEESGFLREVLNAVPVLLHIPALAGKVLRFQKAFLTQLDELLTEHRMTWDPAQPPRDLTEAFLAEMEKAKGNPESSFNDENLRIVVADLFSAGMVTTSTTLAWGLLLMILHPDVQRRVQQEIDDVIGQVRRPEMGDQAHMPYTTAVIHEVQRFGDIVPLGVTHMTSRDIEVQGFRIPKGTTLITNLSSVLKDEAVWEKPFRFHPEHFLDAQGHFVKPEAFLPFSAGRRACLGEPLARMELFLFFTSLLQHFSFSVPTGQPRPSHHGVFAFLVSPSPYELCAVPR

[10] = Oral bioavailability in dog at 2 mg/kg; format: ADME, organism-based, Canis lupus familiaris; details: in vivo
Cytochrome P450 2C9 = Cytochrome P450 2C9 (Homo sapiens, UniProt P11712); assay: Inhibition of CYP2C9 (unknown origin); format: ADME
Cytochrome P450 2C9, sequence (P11712 whole entry): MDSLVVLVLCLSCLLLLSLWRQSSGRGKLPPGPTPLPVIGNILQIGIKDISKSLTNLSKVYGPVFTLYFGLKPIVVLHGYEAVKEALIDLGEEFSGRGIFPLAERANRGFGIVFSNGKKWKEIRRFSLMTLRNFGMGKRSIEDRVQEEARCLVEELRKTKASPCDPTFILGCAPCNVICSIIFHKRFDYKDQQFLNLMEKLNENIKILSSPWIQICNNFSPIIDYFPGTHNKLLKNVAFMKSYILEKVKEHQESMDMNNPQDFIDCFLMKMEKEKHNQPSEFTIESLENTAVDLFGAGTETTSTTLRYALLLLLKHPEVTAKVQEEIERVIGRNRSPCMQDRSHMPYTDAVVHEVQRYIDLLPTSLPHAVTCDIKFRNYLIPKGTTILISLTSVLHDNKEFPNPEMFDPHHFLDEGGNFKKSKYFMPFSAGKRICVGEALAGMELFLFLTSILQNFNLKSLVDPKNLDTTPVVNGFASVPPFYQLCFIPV

[11] = target: Tyrosine-protein kinase BTK (Mus musculus, UniProt P35991); assay: Inhibition of BTK in mouse whole blood assessed as suppression of BCR/anti-IgM/IgG-stimulated CD69 surface expression after 18 hrs with agitation by FITC-staining based FACS analysis; format: tissue-based
Tyrosine-protein kinase BTK (Mus musculus, UniProt P35991), sequence (P35991 whole entry): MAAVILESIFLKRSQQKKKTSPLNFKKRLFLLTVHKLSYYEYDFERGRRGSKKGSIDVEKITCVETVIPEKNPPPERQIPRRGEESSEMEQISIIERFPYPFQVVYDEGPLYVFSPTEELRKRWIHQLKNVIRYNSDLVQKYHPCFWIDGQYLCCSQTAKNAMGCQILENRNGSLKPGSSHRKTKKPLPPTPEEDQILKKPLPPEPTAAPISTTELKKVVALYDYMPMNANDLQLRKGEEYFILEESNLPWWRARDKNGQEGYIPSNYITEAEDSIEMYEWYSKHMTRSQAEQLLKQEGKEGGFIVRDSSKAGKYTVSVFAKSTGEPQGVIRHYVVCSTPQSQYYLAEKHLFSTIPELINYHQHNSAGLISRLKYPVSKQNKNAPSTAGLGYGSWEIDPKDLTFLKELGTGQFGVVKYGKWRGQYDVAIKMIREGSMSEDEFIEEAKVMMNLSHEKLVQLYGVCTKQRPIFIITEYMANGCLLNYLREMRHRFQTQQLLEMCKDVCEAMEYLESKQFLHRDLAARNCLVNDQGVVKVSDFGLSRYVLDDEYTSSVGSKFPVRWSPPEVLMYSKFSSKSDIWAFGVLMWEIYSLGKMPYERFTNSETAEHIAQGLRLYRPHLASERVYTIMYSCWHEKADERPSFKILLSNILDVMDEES
How it was run: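 Mouse whole blood was incubated with compound and stimulated with F(ab′)2 goat anti-mouse IgG+IgM (100 μg/mL) in the same way as the human assay (18 h, 37 °C, agitation). B cells were gated by APC anti-CD19, and CD69 was quantified as FITC MFI by FACS.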

[12] = AUC in mouse at 10 mg/kg; format: ADME, organism-based; details: in vivo
[13] = Protein binding in human serum; format: ADME; details: read-out: PPB (converted)
Cytochrome P450 3A4 = Cytochrome P450 3A4 (Homo sapiens, UniProt P08684); assay: Inhibition of CYP3A4 (unknown origin); format: ADME
Cytochrome P450 3A4, sequence (P08684 whole entry): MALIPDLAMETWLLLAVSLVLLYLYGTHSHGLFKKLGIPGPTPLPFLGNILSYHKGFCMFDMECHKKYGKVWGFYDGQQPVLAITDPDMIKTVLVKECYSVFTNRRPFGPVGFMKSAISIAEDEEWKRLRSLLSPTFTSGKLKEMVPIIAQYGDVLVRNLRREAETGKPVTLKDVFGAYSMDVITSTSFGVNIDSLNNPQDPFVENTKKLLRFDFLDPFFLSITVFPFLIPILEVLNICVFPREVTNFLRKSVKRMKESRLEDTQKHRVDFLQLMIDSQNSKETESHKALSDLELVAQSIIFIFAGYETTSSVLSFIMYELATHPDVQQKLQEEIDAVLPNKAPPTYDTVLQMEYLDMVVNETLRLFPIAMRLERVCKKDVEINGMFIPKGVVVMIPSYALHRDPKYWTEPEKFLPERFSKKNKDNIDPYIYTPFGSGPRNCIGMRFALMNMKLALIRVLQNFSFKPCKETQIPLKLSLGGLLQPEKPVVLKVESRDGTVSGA

[14] = Permeability of the compound at pH 5.5 by PAMPA assay; format: ADME; details: read-out: permeability
[15] = MRT in mouse at 3 mg/kg, iv; format: ADME, organism-based; details: in vivo
[16] = Aqueous solubility of the compound; format: physicochemical; details: aqueous medium
[17] = Protein binding in monkey plasma; format: ADME, cell-free, Macaca mulatta; details: rhesus monkey, read-out: PPB (converted)
[18] = Drug uptake in rat brain relative to plasma concentration; format: ADME
[19] = Clearance in mouse at 3 mg/kg, iv; format: ADME, organism-based; details: in vivo
Cytochrome P450 1A2 = target: T2, Cytochrome P450 1A2 (Homo sapiens, UniProt P05177); assay: Inhibition of CYP1A2 (unknown origin); format: ADME
T2 sequence (P05177 whole entry): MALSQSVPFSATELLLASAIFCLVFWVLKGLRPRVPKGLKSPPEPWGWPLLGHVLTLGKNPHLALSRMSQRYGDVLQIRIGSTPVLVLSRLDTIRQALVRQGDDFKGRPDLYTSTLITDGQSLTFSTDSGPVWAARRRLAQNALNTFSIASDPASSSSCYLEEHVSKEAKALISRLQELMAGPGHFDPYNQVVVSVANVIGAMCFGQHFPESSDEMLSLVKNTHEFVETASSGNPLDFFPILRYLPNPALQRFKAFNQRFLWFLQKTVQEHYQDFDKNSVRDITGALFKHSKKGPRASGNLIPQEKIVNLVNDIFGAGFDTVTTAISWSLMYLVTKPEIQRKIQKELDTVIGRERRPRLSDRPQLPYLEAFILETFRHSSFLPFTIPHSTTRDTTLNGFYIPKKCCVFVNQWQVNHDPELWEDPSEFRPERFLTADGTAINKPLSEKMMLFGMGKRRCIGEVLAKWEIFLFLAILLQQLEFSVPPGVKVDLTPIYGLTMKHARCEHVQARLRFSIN

[20] = Drug metabolism in po dosed rat plasma assessed as isomerization of atropisomeric center after 24 hrs; format: ADME, organism-based; details: read-out: Drug metabolism
[21] = Volume of distribution at steady state in cynomolgus monkey at 2 mg/kg, iv; format: ADME, organism-based, Macaca fascicularis; details: in vivo, read-out: Vdss
[22] = Bioavailability in mouse at 10 mg/kg; format: ADME, organism-based; details: in vivo
[23] = Cmax in rat at 5 mg/kg, po; format: ADME, organism-based; parameters: dose 5 mg/kg, route oral; details: in vivo
[24] = MRT in rat at 2 mg/kg, iv; format: ADME, organism-based; details: in vivo
[25] = AUC in cynomolgus monkey at 4 mg/kg, po; format: ADME, organism-based, Macaca fascicularis; details: in vivo
[26] = Protein binding in rat plasma; format: ADME, cell-free; details: read-out: PPB (converted)
[27] = target: T1, Tyrosine-protein kinase BTK; assay: Inhibition of BTK in human whole blood basophils assessed as suppression of FceRI/anti-IgE-stimulated CD63 surface expression; format: tissue-based
[28] = Permeability of the compound at pH 7.4 by PAMPA assay; format: ADME; details: read-out: permeability
[29] = Cmax in dog at 2 mg/kg, po; format: ADME, organism-based, Canis lupus familiaris; parameters: dose 2 mg/kg, route oral; details: in vivo
[30] = AUC in rat at 5 mg/kg, po; format: ADME, organism-based; details: in vivo
[31] = Mutagenicity in Salmonella typhimurium by Ames test; format: toxicity; details: salmonella enterica subsp. enterica serovar typhimurium

Voltage-gated inwardly rectifying potassium channel KCNH2, sequence (Q12809 whole entry): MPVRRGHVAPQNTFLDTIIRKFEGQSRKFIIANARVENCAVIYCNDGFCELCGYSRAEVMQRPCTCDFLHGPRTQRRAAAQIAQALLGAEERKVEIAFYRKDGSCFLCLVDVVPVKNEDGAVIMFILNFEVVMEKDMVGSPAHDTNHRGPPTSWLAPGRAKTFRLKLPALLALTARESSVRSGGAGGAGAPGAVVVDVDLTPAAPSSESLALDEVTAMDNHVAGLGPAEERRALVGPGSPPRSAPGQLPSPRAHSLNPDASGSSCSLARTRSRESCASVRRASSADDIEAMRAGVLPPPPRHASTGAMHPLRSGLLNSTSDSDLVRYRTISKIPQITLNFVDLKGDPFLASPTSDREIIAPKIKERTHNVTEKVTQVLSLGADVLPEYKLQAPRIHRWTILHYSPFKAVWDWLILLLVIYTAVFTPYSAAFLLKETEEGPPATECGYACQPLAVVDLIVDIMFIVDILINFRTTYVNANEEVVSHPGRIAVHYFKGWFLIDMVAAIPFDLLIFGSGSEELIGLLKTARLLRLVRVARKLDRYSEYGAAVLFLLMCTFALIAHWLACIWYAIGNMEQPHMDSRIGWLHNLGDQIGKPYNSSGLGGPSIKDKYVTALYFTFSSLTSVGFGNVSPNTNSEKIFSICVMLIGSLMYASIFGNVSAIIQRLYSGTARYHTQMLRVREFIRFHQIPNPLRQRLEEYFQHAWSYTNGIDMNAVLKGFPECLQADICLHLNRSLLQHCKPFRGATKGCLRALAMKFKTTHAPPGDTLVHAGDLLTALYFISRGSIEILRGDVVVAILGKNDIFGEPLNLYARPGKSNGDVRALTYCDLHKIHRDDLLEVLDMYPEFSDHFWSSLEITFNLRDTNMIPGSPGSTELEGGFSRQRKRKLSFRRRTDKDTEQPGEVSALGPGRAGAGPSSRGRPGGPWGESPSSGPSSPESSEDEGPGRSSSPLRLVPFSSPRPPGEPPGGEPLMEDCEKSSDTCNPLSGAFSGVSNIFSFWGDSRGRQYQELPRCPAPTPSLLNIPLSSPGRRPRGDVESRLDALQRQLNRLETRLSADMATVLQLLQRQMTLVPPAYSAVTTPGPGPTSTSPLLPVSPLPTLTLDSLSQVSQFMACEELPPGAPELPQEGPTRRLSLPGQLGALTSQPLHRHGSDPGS

Vd [1]: 1.2 L/kg
solubility [3]: 18 µg/mL (≈ 31.4 µM)
half-life [4]: 5.1 h
IC50 [5]: 0.003 µM
IC50 [6]: > 10 µM
Tmax [7]: 3.7 h
bioavailability [8]: 33%
IC50 (Cytochrome P450 2C19): 32.2 µM
AUC [9]: 39 µM·h
IC50 (Cytochrome P450 2D6): > 40 µM
bioavailability [10]: 100%
IC50 (Cytochrome P450 2C9): 17.1 µM
IC50 [11]: 0.14 µM
AUC [12]: 39 µM·h
fraction unbound [13]: 0.009
IC50 (Cytochrome P450 3A4): 8.5 µM
Papp [14]: 67.3 ×10⁻⁶ cm/s
MRT [15]: 4.8 h
solubility [16]: < 4 µg/mL
fraction unbound [17]: 0.012
Drug uptake [18]: < 5%
clearance [19]: 4.1 mL/min/kg
IC50 (Cytochrome P450 1A2): > 40 µM
metabolised at 24 h [20]: < 2%
Vd [21]: 3 L/kg
bioavailability [22]: < 4%
Cmax [23]: 2300 nM
MRT [24]: 5.1 h
AUC [25]: 5 µM·h
fraction unbound [26]: 0.017
IC50 [27]: 0.089 µM
Papp [28]: 72.5 ×10⁻⁶ cm/s
Cmax [29]: 1200 nM
AUC [30]: 23 µM·h
SMILES: Cc1c(-c2c(F)cc(C(N)=O)c3[nH]c4c(c23)CC[C@H](C(C)(C)O)C4)cccc1-n1c(=O)c2cccc(F)c2n(C)c1=O (atropisomer R) [BMS-986142]
IC50 [2]: 5.5 µM
Activity (Mus musculus): 72%
Activity [31]: Non-Toxic
